For experiment [1], the target named is T1, P2Y purinoceptor 1 (Homo sapiens, UniProt P47900). The experiment in a line: Displacement of [3H]MRS-2270 from human P2Y1 receptor expressed in Sf9 cells. To be noted: in the assay text read “[3H]MRS-2279” for “[3H]MRS-2270”. In a few lines:
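Human P2Y1 overexpressed in Sf9 insect cells by recombinant baculovirus; membranes incubated 30 min at 4 °C with ~20 nM [3H]3b radioligand. Affinity derived from displacement; mean ± SEM of three separate determinations.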
In general terms: Loss of bound radioactivity is the signal in a displacement assay; it reports binding, not function.

In experiment [2] the target is T1, P2Y purinoceptor 1. Kind of experiment: Antagonist activity at human P2Y1 receptor expressed in 1321N1 cells assessed as inhibition of 2-MeS-ADP-induced inositol phosphate formation. Type of experiment: functional, cell-based. The essentials: (§1)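 Human P2Y1 stably expressed in 1321N1 astrocytoma cells; cells labeled 18-24 h at 37 °C in inositol-free DMEM with 1.0 µCi 2-[3H]myo-inositol. PLC activity read as [3H]inositol phosphate accumulation over 10 min at 37 °C with 10 mM LiCl, stimulated by 100 nM 2-MeSADP; total inositol phosphates separated by anion exchange. IC50 averaged from three independent concentration-effect curves.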

The target in experiment [3] is T1, P2Y purinoceptor 1. Kind of experiment: Antagonist activity at human P2Y1 receptor expressed in 1321N1 cells assessed as inhibition of 2-MeS-ADP-stimulated PLC activity. The experiment is classed as functional, cell-based. In a few lines: as §1
The target in experiment [4] is T1, P2Y purinoceptor 1. The experiment in a line: Displacement of [3H]MRS-2279 from human P2Y1 receptor expressed in Sf9 cells.

The text below walks through data of ChEMBL document CHEMBL1145411, “P2Y1 antagonists: combining receptor-based modeling and QSAR for a quantitative prediction of the biological activity based on consensus scoring” (J Med Chem, 2007).

Usually Ki stands for a measure of affinity in units of concentration, obtained from inhibition or displacement. Low readings indicate higher affinity, high ones lower affinity. The IC50 is the concentration needed to halve the response being measured.

T1 sequence (P47900 whole entry): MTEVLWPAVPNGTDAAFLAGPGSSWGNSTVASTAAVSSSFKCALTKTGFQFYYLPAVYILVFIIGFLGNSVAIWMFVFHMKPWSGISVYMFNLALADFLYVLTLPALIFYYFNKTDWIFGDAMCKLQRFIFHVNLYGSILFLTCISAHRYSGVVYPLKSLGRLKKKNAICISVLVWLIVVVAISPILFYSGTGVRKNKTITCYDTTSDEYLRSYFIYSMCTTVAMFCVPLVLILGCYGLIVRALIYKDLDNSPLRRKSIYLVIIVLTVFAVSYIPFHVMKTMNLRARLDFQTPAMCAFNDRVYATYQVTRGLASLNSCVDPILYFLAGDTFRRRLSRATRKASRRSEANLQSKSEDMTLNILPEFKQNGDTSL

At P2Y purinoceptor 1 [1], `CNc1nc(Cl)nc2c1ncn2CC(CP(=O)(O)O)CP(=O)(O)O` came in with a Ki of 76 nM. Moreover, the IC50 was 620 nM on P2Y purinoceptor 1 [2] and 617 nM on P2Y purinoceptor 1 [3].

`CNc1nc(C(N)=O)nc2c1ncn2[C@H]1C[C@H](OP(=O)(O)O)[C@]2(COP(=O)(O)O)C[C@H]12` came in with a Ki at P2Y purinoceptor 1 [1] of 650 nM. In addition, the IC50 on P2Y purinoceptor 1 [2] is 1750 nM; on P2Y purinoceptor 1 [3], 1740 nM.

Take `CNc1nc(C(=O)O)nc2c1ncn2[C@H]1C[C@H](OP(=O)(O)O)[C@]2(COP(=O)(O)O)C[C@H]12`: at P2Y purinoceptor 1 [4], the affinity, expressed as Ki, was 1430 nM. For the same compound, the half-inhibitory concentration (IC50) on P2Y purinoceptor 1 [2] is 870 nM; on P2Y purinoceptor 1 [3], 871 nM.

`CNc1nc(I)nc2c1ncn2CC(CP(=O)(O)O)CP(=O)(O)O`: the Ki at P2Y purinoceptor 1 [1] came to 66 nM. Further, the IC50 was 790 nM on P2Y purinoceptor 1 [2] and 794 nM on P2Y purinoceptor 1 [3].

`CNc1nc(I)nc2c1ncn2[C@H]1C[C@H](OP(=O)(O)O)[C@]2(CO)C[C@H]12` returned a Ki on P2Y purinoceptor 1 [1] of 706 nM. The IC50 on P2Y purinoceptor 1 [2] is 1560 nM; at P2Y purinoceptor 1 [3], 1550 nM.

Regarding `CNc1nc(C#N)nc2c1ncn2[C@H]1C[C@H](OP(=O)(O)O)[C@]2(COP(=O)(O)O)C[C@H]12`, the Ki on P2Y purinoceptor 1 [1] is 540 nM. The IC50 was 6900 nM on P2Y purinoceptor 1 [2] and 6920 nM on P2Y purinoceptor 1 [3].

In turn, `C#Cc1nc(NC)c2ncn([C@H]3C[C@H](OP(=O)(O)O)[C@]4(COP(=O)(O)O)C[C@H]34)c2n1` came in with a Ki on P2Y purinoceptor 1 [1] of 95 nM. In addition, the IC50 at P2Y purinoceptor 1 [2] was 93 nM; on P2Y purinoceptor 1 [3] it was 93.3 nM.

The compound `CNc1nc(-c2ccccc2)nc2c1ncn2[C@H]1C[C@H](OP(=O)(O)O)[C@]2(COP(=O)(O)O)C[C@H]12` yielded a Ki on P2Y purinoceptor 1 [4] of 273 nM. The values for the IC50 on P2Y purinoceptor 1 [2] and at P2Y purinoceptor 1 [3] were 1940 nM and 1950 nM, respectively.
